The term inhibition in vivo denotes the percentage by which the read-out fell short of the control.

One data set has as its system Rattus norvegicus. The data set is described as follows: Ulcerogenic activity in albino rat carrageenan-induced paw edema model assessed as ulcer index at 0.28 mmol/kg, po (reference value: 0.60 +/- 0.05). Type of data set: toxicity, organism-based. As to conditions: in vivo; call rule not given here. The method, boiled down: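 Rats given the compound orally at 0.28 mmol/kg, suspended in 0.5% aqueous CMC; vehicle-only control, n = 4 per group. Gastric ulcers graded by area: I (<1 mm²), II (1–3 mm²), III (>3 mm²). Ulcer index = 1×(level I count) + 2×(level II) + 3×(level III). Mean ± SEM, one-way ANOVA versus control.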
Regarding `C=CCn1c(SCC(=O)Nc2ccc(C(C)=O)cc2)nnc1-c1ccc(OC)c(OC)c1`, the UI amounted to 2.45.

Regarding `C=CCn1c(SCC(=O)Nc2ccc(/C(C)=N/O)cc2)nnc1-c1ccc(OC)c(OC)c1`, the UI stood at 0.25.

In the case of `C=CCn1c(SCC(=O)Nc2ccc(/C(C)=N/O)cc2)nnc1-c1cc(OC)c(OC)c(OC)c1`, the UI is listed as 0.75.

The subject of the next data set is Rattus norvegicus. Put plainly: Gastrointestinal toxicity in albino rat carrageenan-induced paw edema model assessed as loss of morphology of glandular structures at 0.28 mmol/kg, po by hematoxylin and eosin staining-based light microscopic analysis. Type of data set: organism-based. As to conditions: in vivo. An outline of the steps:
(§1)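 Rats were dosed orally at 0.28 mmol/kg, suspended in 0.5% aqueous CMC; vehicle-only animals served as controls. After ulcer scoring, stomach sections were stained with haematoxylin and eosin: acid-alcohol differentiation, then 1% eosin for 10 min. Sections were dehydrated, cleared in xylene, mounted and examined by light microscopy.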
For orientation: Carrageenan injected into the paw causes an acute inflammation.
On to `C=CCn1c(SCC(=O)Nc2ccc(C(C)=O)cc2)nnc1-c1ccc(OC)c(OC)c1`, for which the Activity entry was “Toxic”.

Tested on in a further data set: not listed separately
Put plainly: Induction of nitric oxide release in phosphate buffer at 10^-4 M at pH 7.4 after 5 hrs by Griess colorimetric method in presence of N-acetylcysteine. It is filed as physicochemical. As to conditions: pH 7.4, 5 h, 100 µM. The method, boiled down: (§2)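 Final drug concentration 10^-4 M, added from DMF into 1:1 50 mM phosphate buffer (pH 7.4)/MeOH containing 5 × 10^-4 M N-acetylcysteine, at 37 °C. Nitrite read with Griess reagent after 10 min at room temperature, absorbance at 546 nm. Calibration with sodium nitrite standards (10–80 nmol/ml). Reported as mol NO per mol, n = 4 reaction mixtures.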
With `C=CCn1c(SCC(=O)Nc2ccc(/C(C)=N/O)cc2)nnc1-c1ccc(OC)c(OC)c1`, the Activity is 0.27 mol/mol.

On to `C=CCn1c(SCC(=O)Nc2ccc(/C(C)=N/O)cc2)nnc1-c1cc(OC)c(OC)c(OC)c1`, for which the Activity is on record as 0.18 mol/mol.

A further data set relates to Rattus norvegicus. Put plainly: Gastrointestinal toxicity in albino rat carrageenan-induced paw edema model assessed as acute inflammatory cell infiltrating its whole thickness at 0.28 mmol/kg, po by hematoxylin and eosin staining-based light microscopic analysis. It is filed as organism-based. As to conditions: in vivo. The method, boiled down:
as §1
Consider `C=CCn1c(SCC(=O)Nc2ccc(/C(C)=N/O)cc2)nnc1-c1ccc(OC)c(OC)c1`, for which the Activity entry is “Non-toxic”.

A further data set has as its system Rattus norvegicus. Put plainly: Antiinflammatory activity in albino rat assessed as inhibition of carrageenan-induced paw edema at 0.28 mmol/kg, po administered 30 mins prior to carrageenan-challenge measured after 5 hrs relative to control. Type of data set: functional.
Details: not given
The method, boiled down:
(§3)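 Male albino rats in groups of four were fasted 24 h with water allowed. Dosing was oral at 0.28 mmol/kg, suspended in 0.5% w/v CMC; controls got CMC alone. After 30 min, 0.1 ml of 1% carrageenan in saline went subplantar into the right hind paw and saline into the left. Paw thickness was read by caliper before and at 1–5 h. % inhibition = [(VR−VL)control−(VR−VL)treated]/(VR−VL)control ×100. Mean ± SEM, n = 4, one-way ANOVA vs control.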
For `C=CCn1c(SCC(=O)Nc2ccc(C(C)=O)cc2)nnc1-c1ccc(OC)c(OC)c1`, the inhibition in vivo at 280 µmol/kg is 64%.

For `C=CCn1c(SCC(=O)Nc2ccc(/C(C)=N/O)cc2)nnc1-c1ccc(OC)c(OC)c1`, the inhibition in vivo at 280 µmol/kg worked out at 79%.

For `C=CCn1c(SCC(=O)Nc2ccc(/C(C)=N/O)cc2)nnc1-c1cc(OC)c(OC)c(OC)c1`, the inhibition in vivo at 280 µmol/kg is 64%.

The test system of the next data set is Rattus norvegicus. Put plainly: Gastrointestinal toxicity in albino rat carrageenan-induced paw edema model assessed as severe atrophic gastritis and gland atrophy at 0.28 mmol/kg, po by hematoxylin and eosin staining-based light microscopic analysis. It is filed as organism-based. The note with it: in vivo. The method, boiled down:
as §1
As to `C=CCn1c(SCC(=O)Nc2ccc(/C(C)=N/O)cc2)nnc1-c1ccc(OC)c(OC)c1`, the Activity entry is given as “Non-toxic”.

A further data set deals with Rattus norvegicus. The data set is described as follows: Gastrointestinal toxicity in albino rat carrageenan-induced paw edema model assessed as appearance of ulcer at 0.28 mmol/kg, po by hematoxylin and eosin staining-based light microscopic analysis. The note with it: in vivo. Type of data set: organism-based. An outline of the steps: as §1
For `C=CCn1c(SCC(=O)Nc2ccc(/C(C)=N/O)cc2)nnc1-c1ccc(OC)c(OC)c1`, the Activity result is listed as “Non-toxic”.

Another data set concerns Rattus norvegicus. The data set is described as follows: Antiinflammatory activity in albino rat assessed as inhibition of carrageenan-induced paw edema at 0.28 mmol/kg, po administered 30 mins prior to carrageenan-challenge measured after 1 hr relative to control. Type of data set: functional.
Details: not given
The method, boiled down:
as §3
As to `C=CCn1c(SCC(=O)Nc2ccc(C(C)=O)cc2)nnc1-c1ccc(OC)c(OC)c1`, the inhibition in vivo at 280 µmol/kg came out at 56%.

For the molecule `C=CCn1c(SCC(=O)Nc2ccc(/C(C)=N/O)cc2)nnc1-c1ccc(OC)c(OC)c1`, the inhibition in vivo at 280 µmol/kg was found to be 53%.

Turning to `C=CCn1c(SCC(=O)Nc2ccc(/C(C)=N/O)cc2)nnc1-c1cc(OC)c(OC)c(OC)c1`, the inhibition in vivo at 280 µmol/kg amounted to 49%.

Tested on in a further data set: not listed separately
Put plainly: Induction of nitric oxide release in phosphate buffer at 10^-4 M at pH 7.4 after 4 hrs by Griess colorimetric method in presence of N-acetylcysteine. Type of data set: physicochemical. The note with it: pH 7.4, 4 h, 100 µM. An outline of the steps: as §2
(Griess reagent forms a coloured azo dye with nitrite.)
For the molecule `C=CCn1c(SCC(=O)Nc2ccc(/C(C)=N/O)cc2)nnc1-c1ccc(OC)c(OC)c1`, the Activity was determined as 0.35 mol/mol.

Turning to `C=CCn1c(SCC(=O)Nc2ccc(/C(C)=N/O)cc2)nnc1-c1cc(OC)c(OC)c(OC)c1`, the Activity was 0.24 mol/mol.

The next data set concerns Rattus norvegicus. Put plainly: Antiinflammatory activity in albino rat assessed as inhibition of carrageenan-induced paw edema at 0.28 mmol/kg, po administered 30 mins prior to carrageenan-challenge measured after 4 hrs relative to control.
Details: not given
It is filed as functional. An outline of the steps:
as §3
Take `C=CCn1c(SCC(=O)Nc2ccc(C(C)=O)cc2)nnc1-c1ccc(OC)c(OC)c1`: the inhibition in vivo at 280 µmol/kg worked out at 70%.

`C=CCn1c(SCC(=O)Nc2ccc(/C(C)=N/O)cc2)nnc1-c1ccc(OC)c(OC)c1`: the inhibition in vivo at 280 µmol/kg was 79%.

Consider `C=CCn1c(SCC(=O)Nc2ccc(/C(C)=N/O)cc2)nnc1-c1cc(OC)c(OC)c(OC)c1`, for which the inhibition in vivo at 280 µmol/kg came out at 72%.

The test system of another data set is Rattus norvegicus. The data set is described as follows: Gastrointestinal toxicity in albino rat carrageenan-induced paw edema model assessed as capillary vasodilatation of lamina propria associated with accumulation of edema fluid at 0.28 mmol/kg, po by hematoxylin and eosin staining-based light microscopic analysis. It is filed as organism-based. The note with it: in vivo. The method, boiled down: as §1
With `C=CCn1c(SCC(=O)Nc2ccc(/C(C)=N/O)cc2)nnc1-c1ccc(OC)c(OC)c1`, the Activity entry is “Non-toxic”.

For the next data set, the system named is Rattus norvegicus. Put plainly: Antiinflammatory activity in albino rat assessed as inhibition of carrageenan-induced paw edema at 0.28 mmol/kg, po administered 30 mins prior to carrageenan-challenge measured after 3 hrs relative to control. Type of data set: functional.
Details: not given
An outline of the steps:
as §3
As for `C=CCn1c(SCC(=O)Nc2ccc(C(C)=O)cc2)nnc1-c1ccc(OC)c(OC)c1`, the inhibition in vivo at 280 µmol/kg was found to be 58%.

For `C=CCn1c(SCC(=O)Nc2ccc(/C(C)=N/O)cc2)nnc1-c1ccc(OC)c(OC)c1`, the inhibition in vivo at 280 µmol/kg worked out at 70%.

`C=CCn1c(SCC(=O)Nc2ccc(/C(C)=N/O)cc2)nnc1-c1cc(OC)c(OC)c(OC)c1`: the inhibition in vivo at 280 µmol/kg worked out at 62%.

Tested on in the next data set: not listed separately
The data set is described as follows: Induction of nitric oxide release in HCl buffer at 10^-4 M at pH 1 after 1 hr by Griess colorimetric method in presence of N-acetylcysteine. Type of data set: physicochemical. As to conditions: pH 1, 1 h, 100 µM. An outline of the steps:
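Same Griess nitrite procedure at 10^-4 M final drug with N-acetylcysteine at 37 °C, but with 0.1 N HCl (pH 1) in place of the pH 7.4 phosphate buffer. Absorbance at 546 nm against a sodium nitrite calibration curve.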
For the molecule `C=CCn1c(SCC(=O)Nc2ccc(/C(C)=N/O)cc2)nnc1-c1ccc(OC)c(OC)c1`, the Activity result is recorded as “Not Active”.

`C=CCn1c(SCC(=O)Nc2ccc(/C(C)=N/O)cc2)nnc1-c1cc(OC)c(OC)c(OC)c1`: the Activity result is on record as “Not Active”.

Tested on in another data set: not listed separately
The data set is described as follows: Induction of nitric oxide release in phosphate buffer at 10^-4 M at pH 7.4 after 1 hr by Griess colorimetric method in presence of N-acetylcysteine. It is filed as physicochemical. As to conditions: pH 7.4, 1 h, 100 µM. An outline of the steps: as §2
Turning to `C=CCn1c(SCC(=O)Nc2ccc(/C(C)=N/O)cc2)nnc1-c1ccc(OC)c(OC)c1`, the Activity turned out to be 0.13 mol/mol.

As to `C=CCn1c(SCC(=O)Nc2ccc(/C(C)=N/O)cc2)nnc1-c1cc(OC)c(OC)c(OC)c1`, the Activity was found to be 0.11 mol/mol.

For another data set, the system named is Rattus norvegicus. Put plainly: Gastrointestinal toxicity in albino rat carrageenan-induced paw edema model assessed as decrease in thickness of gastric mucosa with marked loss of mucosal membrane at areas of ulceration at 0.28 mmol/kg, po by hematoxylin and eosin staining-based light microscopic analysis. Type of data set: organism-based. The note with it: in vivo. An outline of the steps:
as §1
On to `C=CCn1c(SCC(=O)Nc2ccc(C(C)=O)cc2)nnc1-c1ccc(OC)c(OC)c1`, for which the Activity entry is listed as “Toxic”.

Tested on in the next data set: not listed separately
The data set is described as follows: Induction of nitric oxide release in phosphate buffer at 10^-4 M at pH 7.4 after 2 hrs by Griess colorimetric method in presence of N-acetylcysteine. Type of data set: physicochemical. The note with it: pH 7.4, 2 h, 100 µM. The method, boiled down:
as §2
Turning to `C=CCn1c(SCC(=O)Nc2ccc(/C(C)=N/O)cc2)nnc1-c1ccc(OC)c(OC)c1`, the Activity came out at 0.16 mol/mol.

With `C=CCn1c(SCC(=O)Nc2ccc(/C(C)=N/O)cc2)nnc1-c1cc(OC)c(OC)c(OC)c1`, the Activity was found to be 0.15 mol/mol.

Tested on in the next data set: not listed separately
Put plainly: Induction of nitric oxide release in phosphate buffer at 10^-4 M at pH 7.4 after 3 hrs by Griess colorimetric method in presence of N-acetylcysteine. It is filed as physicochemical. The note with it: pH 7.4, 3 h, 100 µM. An outline of the steps:
as §2
In the case of `C=CCn1c(SCC(=O)Nc2ccc(/C(C)=N/O)cc2)nnc1-c1ccc(OC)c(OC)c1`, the Activity came to 0.32 mol/mol.

As for `C=CCn1c(SCC(=O)Nc2ccc(/C(C)=N/O)cc2)nnc1-c1cc(OC)c(OC)c(OC)c1`, the Activity was determined as 0.19 mol/mol.

Another data set concerns Rattus norvegicus. Put plainly: Antiinflammatory activity in albino rat assessed as inhibition of carrageenan-induced paw edema at 0.28 mmol/kg, po administered 30 mins prior to carrageenan-challenge measured after 2 hrs relative to control. Type of data set: functional.
Details: not given
An outline of the steps: as §3
`C=CCn1c(SCC(=O)Nc2ccc(C(C)=O)cc2)nnc1-c1ccc(OC)c(OC)c1`: the inhibition in vivo at 280 µmol/kg was determined as 57%.

As to `C=CCn1c(SCC(=O)Nc2ccc(/C(C)=N/O)cc2)nnc1-c1ccc(OC)c(OC)c1`, the inhibition in vivo at 280 µmol/kg is 56%.

For `C=CCn1c(SCC(=O)Nc2ccc(/C(C)=N/O)cc2)nnc1-c1cc(OC)c(OC)c(OC)c1`, the inhibition in vivo at 280 µmol/kg came out at 53%.

Tested on in another data set: not listed separately
The data set is described as follows: Induction of nitric oxide release in phosphate buffer at 10^-4 M at pH 7.4 after 6 hrs by Griess colorimetric method in presence of N-acetylcysteine. It is filed as physicochemical. As to conditions: pH 7.4, 6 h, 100 µM. The method, boiled down:
as §2
`C=CCn1c(SCC(=O)Nc2ccc(/C(C)=N/O)cc2)nnc1-c1ccc(OC)c(OC)c1`: the Activity was 0.26 mol/mol.

Take `C=CCn1c(SCC(=O)Nc2ccc(/C(C)=N/O)cc2)nnc1-c1cc(OC)c(OC)c(OC)c1`: the Activity came out at 0.16 mol/mol.

These data come from ChEMBL document CHEMBL3102806, “1,2,4-Triazole/oxime hybrids as new strategy for nitric oxide donors: Synthesis, anti-inflammatory, ulceroginicity and antiproliferative activities” (Eur J Med Chem, 2014).
